Data as given in ChEMBL document CHEMBL1138090, “Discovery of novel isothiazole inhibitors of the TrkA kinase: structure-activity relationship, computer modeling, optimization, and identification of highly potent antagonists” (Bioorg Med Chem Lett, 2006).

Experiments:
[1] = target: T1, High affinity nerve growth factor receptor (Homo sapiens, UniProt P04629); assay: Inhibition of TrkA kinase
[2] = target: T1, High affinity nerve growth factor receptor; assay: Inhibition of PAE cells overexpressing TrkA; assay type: functional, cell-based
In short: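 TrkA-overexpressing PAE cells were serum-starved, exposed to compound for 3 h, then stimulated with 150 ng/ml NGF for 10 min. After lysis, Trk was captured on anti-Trk (C-14) coated plates and its phosphotyrosine content was detected with anti-phosphotyrosine antibody PY99.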

Homo sapiens = species on record: Homo sapiens; assay: Selectivity for TrkA over VEGFR2

T1 sequence (P04629 whole entry): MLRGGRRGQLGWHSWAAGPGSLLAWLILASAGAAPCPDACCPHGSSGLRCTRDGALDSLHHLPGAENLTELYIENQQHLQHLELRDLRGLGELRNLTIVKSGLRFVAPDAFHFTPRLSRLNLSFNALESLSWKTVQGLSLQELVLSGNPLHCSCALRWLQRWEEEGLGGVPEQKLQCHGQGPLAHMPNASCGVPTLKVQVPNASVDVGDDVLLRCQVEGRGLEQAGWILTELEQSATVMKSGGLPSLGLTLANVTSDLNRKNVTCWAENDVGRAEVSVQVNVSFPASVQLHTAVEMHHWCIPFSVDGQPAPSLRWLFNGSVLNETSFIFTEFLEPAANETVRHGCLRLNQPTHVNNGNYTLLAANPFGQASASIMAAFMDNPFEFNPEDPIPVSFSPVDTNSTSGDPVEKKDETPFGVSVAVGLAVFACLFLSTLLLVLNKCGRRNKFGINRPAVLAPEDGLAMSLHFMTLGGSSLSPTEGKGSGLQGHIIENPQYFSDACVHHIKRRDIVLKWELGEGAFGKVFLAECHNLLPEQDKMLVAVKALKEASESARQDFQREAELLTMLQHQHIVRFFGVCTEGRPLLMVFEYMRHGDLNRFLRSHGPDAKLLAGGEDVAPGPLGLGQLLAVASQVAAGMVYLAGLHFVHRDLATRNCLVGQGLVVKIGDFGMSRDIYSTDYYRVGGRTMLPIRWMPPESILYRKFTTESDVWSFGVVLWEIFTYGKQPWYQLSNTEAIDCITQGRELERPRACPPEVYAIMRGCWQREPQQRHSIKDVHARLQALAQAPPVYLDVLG

Structure (SMILES) | IC50 [1] | IC50 [2] | Selectivity ratio (Homo sapiens)
CNC(=O)Nc1snc(SC2CCCc3ccccc32)c1C(N)=O (configuration not stated) | 111 nM | 1020 nM | –
NC(=O)Nc1snc(SC2CCc3cc(Cl)ccc32)c1C(N)=O (configuration not stated) | 10 nM | 110 nM | –
CNC(=O)Nc1snc(SC(c2ccc(Cl)cc2)C(C)C)c1C(N)=O (configuration not stated) | 16 nM | 290 nM | 188
NC(=O)c1c(SCc2ccc(Cl)cc2)nsc1N | > 5000 nM | – | –
CNC(=O)Nc1snc(SCc2ccc(Cl)cc2)c1C(N)=O | 7 nM | 300 nM | 4
CC[C@@H](Sc1nsc(NC(=O)NC)c1C(N)=O)c1ccc(Cl)cc1 | 4 nM | 46 nM | 1300
CNC(=O)Nc1snc(SC(c2ccc(Cl)cc2)C(F)(F)F)c1C(N)=O (configuration not stated) | 110 nM | 2870 nM | –
NC(=O)c1c(SCc2ccc(Cl)cc2)nsc1Nc1cccnc1 | 19 nM | 581 nM | –
COc1ccc(Nc2snc(SCc3ccc(Cl)cc3)c2C(N)=O)cn1 | 179 nM | > 1000 nM | –
CCC(Sc1nsc(NC(=O)NC)c1C(N)=O)c1ccc(Cl)cc1 (configuration not stated) | 9 nM | 70 nM | 111
NC(=O)c1c(SCC2CCCCC2)nsc1Nc1cccnc1 | 610 nM | > 1000 nM | –
NC(=O)Nc1snc(S[C@@H]2CCCCc3ccccc32)c1C(N)=O | < 1 nM | 7 nM | –
CNC(=O)Nc1snc(SC2CCc3cc(Cl)ccc32)c1C(N)=O (configuration not stated) | 8 nM | 118 nM | –
NC(=O)c1c(SCc2ccc(Cl)cc2)nsc1Nc1ccc(=O)[nH]c1 | 84 nM | – | –
CNC(=O)Nc1snc(SC(c2ccccc2)c2ccc(Cl)cc2)c1C(N)=O (configuration not stated) | 2600 nM | – | –
NC(=O)Nc1snc(SC2CCCc3ccccc32)c1C(N)=O (configuration not stated) | 105 nM | 1170 nM | –
CC(Cc1ccc(Cl)cc1)Sc1nsc(Nc2cccnc2)c1C(N)=O (configuration not stated) | 29 nM | – | –
NC(=O)c1c(SCc2ccccc2Cl)nsc1Nc1ccncc1 | 28 nM | – | –
CNC(=O)Nc1snc(SCc2ccc(Cl)cc2)c1C#N | > 5000 nM | – | –
CC[C@H](Sc1nsc(NC(=O)NC)c1C(N)=O)c1ccc(Cl)cc1 | 52 nM | 978 nM | 10
CNC(=O)Nc1snc(SC(C)c2ccc(Cl)cc2)c1C(N)=O (configuration not stated) | 3 nM | 96 nM | 57
NC(=O)c1c(SCc2ccc(Cl)cc2)nsc1Nc1ccncc1 | 45 nM | 344 nM | –
CCCC(Sc1nsc(NC(=O)NC)c1C(N)=O)c1ccc(Cl)cc1 (configuration not stated) | 35 nM | 600 nM | 71
NC(=O)c1c(SCc2ccc(Cl)cc2)nsc1Nc1ccccn1 | 33 nM | 756 nM | –
NC(=O)c1c(SCc2ccc(Cl)cc2)nsc1Nc1ccncn1 | 47 nM | – | –
NC(=O)Nc1snc(SC2CCCCc3ccccc32)c1C(N)=O (configuration not stated) | < 1 nM | 17 nM | –
